Here are results for two molecules from ChEMBL document CHEMBL2331482, “Synthesis of some new 2-(3-pyridyl)-4,5-disubstituted thiazoles as potent antimicrobial agents” (2013).

Common to all, as to format: functional
Assay [1] concerns Staphylococcus epidermidis. As to the kind of experiment: Ratio of ampicillin MIC to compound MIC for Staphylococcus epidermidis RCMB 010024.
Another assay concerns Talaromyces marneffei. Put plainly: Antifungal activity against Penicillium marneffei RCMB 01267 assessed as growth inhibition after 48 hrs by twofold serial dilution method. Particulars: RCMB 01267, 48 h. The essentials:
(§1)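 Fungi were tested by microdilution in Sabouraud liquid medium. Only compounds with disc-diffusion zones >10 mm went on to this test. DMF stocks (1000 µg/mL) were serially diluted twofold to 500–0.007 µg/mL. Sealed plates were held 48 h at 25 °C in a humid chamber. MIC was the lowest concentration without visible turbidity. DMF and uninoculated-medium controls ran in parallel.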

Another assay has as its system Geotrichum candidum. Put plainly: Antifungal activity against Geotricum candidum RCMB 05096 assessed as growth inhibition after 48 hrs by twofold serial dilution method. To be noted: RCMB 05096, 48 h. In outline:
as §1

The next assay has as its system Candida albicans. As to the kind of experiment: Antifungal activity against Candida albicans RCMB 05035 assessed as growth inhibition after 48 hrs by twofold serial dilution method. To be noted: RCMB 05035, 48 h. The essentials: as §1
Another assay deals with Aspergillus clavatus. Put plainly: Antifungal activity against Aspergillus clavatus RCMB 02593 assessed as growth inhibition after 48 hrs by twofold serial dilution method. Particulars: RCMB 02593, 48 h. The essentials:
as §1

The subject of the next assay is Aspergillus fumigatus. As to the kind of experiment: Antifungal activity against Aspergillus fumigatus RCMB 02564 assessed as growth inhibition after 48 hrs by twofold serial dilution method. Particulars: RCMB 02564, 48 h. In outline: as §1
The next assay relates to Pseudomonas aeruginosa. As to the kind of experiment: Antibacterial activity against Pseudomonas aeruginosa RCMB 010043 assessed as growth inhibition after 24 hrs by twofold serial dilution method. The essentials:
(§2)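 Broth microdilution in Müller–Hinton broth, 96-well plates. Only compounds giving disc-diffusion zones >10 mm were tested. DMF stocks (1000 µg/mL) were diluted twofold to a final 500–0.007 µg/mL, with about 10^6 CFU/mL bacteria. Sealed plates ran 24 h at 37 °C in a humid chamber. MIC was the lowest concentration with no visible turbidity. DMF and uninoculated-medium controls were included.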

In a further assay the test system is Shigella flexneri. As to the kind of experiment: Antibacterial activity against Shigella flexneri RCMB 0100542 assessed as growth inhibition after 24 hrs by twofold serial dilution method. The essentials: as §2
Another assay has as its system Klebsiella pneumoniae. As to the kind of experiment: Antibacterial activity against Klebsiella pneumoniae RCMB 010093 assessed as growth inhibition after 24 hrs by twofold serial dilution method. To be noted: RCMB 010093, 24 h. The essentials:
as §2

In a further assay the test system is Neisseria gonorrhoeae. As to the kind of experiment: Antibacterial activity against Neisseria gonorrhoeae RCMB 010076 assessed as growth inhibition after 24 hrs by twofold serial dilution method. In outline: as §2
The next assay relates to Enterococcus faecalis. Put plainly: Antibacterial activity against Enterococcus faecalis RCMB 010068 assessed as growth inhibition after 24 hrs by twofold serial dilution method. In outline:
as §2

The test system of another assay is Bacillus subtilis. Put plainly: Antibacterial activity against Bacillus subtilis RCMB 010063 assessed as growth inhibition after 24 hrs by twofold serial dilution method. Particulars: RCMB 010063, 24 h. The essentials:
as §2

A further assay deals with Streptococcus pyogenes. Put plainly: Antibacterial activity against Streptococcus pyogenes RCMB 010015 assessed as growth inhibition after 24 hrs by twofold serial dilution method. The essentials: as §2
The subject of assay [2] is Staphylococcus epidermidis. As to the kind of experiment: Antibacterial activity against Staphylococcus epidermidis RCMB 010024 assessed as growth inhibition after 24 hrs by twofold serial dilution method. Particulars: RCMB 010024, 24 h. In outline: as §2
Another assay has as its system Staphylococcus aureus. Put plainly: Antibacterial activity against Staphylococcus aureus RCMB 010027 assessed as growth inhibition after 24 hrs by twofold serial dilution method. Particulars: RCMB 010027, 24 h. In outline:
as §2

A further assay relates to Proteus vulgaris. As to the kind of experiment: Antibacterial activity against Proteus vulgaris RCMB 010085 assessed as growth inhibition after 24 hrs by twofold serial dilution method. To be noted: RCMB 010085, 24 h. In outline: as §2

≈ marks a conversion by molar mass, not a printed value. Calls of active or inactive are those of the source. The calls are words filed in the database; no cut-off is given here.

The term MIC denotes the lowest concentration that inhibits growth of the organism. As for `CC(=O)c1sc(-c2cccnc2)nc1C`, the Ratio in assay [1] turned out to be 2. Further, the minimum inhibitory concentration (MIC) is 3.9 mg/L (≈ 17.9 µM) with Talaromyces marneffei; 0.48 mg/L (≈ 2.2 µM) with Geotrichum candidum; 7.81 mg/L (≈ 35.8 µM) in the assay on Candida albicans; 3.9 mg/L (≈ 17.9 µM) in the assay with Aspergillus clavatus; 1.95 mg/L (≈ 8.93 µM) in the assay with Aspergillus fumigatus; 500 mg/L (≈ 2290 µM) with Pseudomonas aeruginosa (RCMB 010043, 24 h). Moreover, the minimal inhibitory concentration (MIC) was 3.9 mg/L (≈ 17.9 µM) in the assay with Shigella flexneri (RCMB 0100542, 24 h); 0.48 mg/L (≈ 2.2 µM) with Klebsiella pneumoniae; 15.6 mg/L (≈ 71.6 µM) with Neisseria gonorrhoeae (RCMB 010076, 24 h); 7.81 mg/L (≈ 35.8 µM) in the assay on Enterococcus faecalis (RCMB 010068, 24 h); 0.06 mg/L (≈ 0.275 µM) in the assay with Bacillus subtilis; 3.9 mg/L (≈ 17.9 µM) in the assay with Streptococcus pyogenes (RCMB 010015, 24 h). The results for the MIC (in assay [2]; in the assay with Staphylococcus aureus; with Proteus vulgaris) were 0.24 mg/L (≈ 1.1 µM), 0.24 mg/L (≈ 1.1 µM) and 3.9 mg/L (≈ 17.9 µM), respectively.
Consider `Cc1nc(-c2cccnc2)sc1C(=O)/C=C/c1ccc(Cl)cc1`, for which the MIC with Talaromyces marneffei amounted to 62.5 mg/L (≈ 183 µM); with Geotrichum candidum it was 31.2 mg/L (≈ 91.7 µM); in the assay on Candida albicans, 250 mg/L (≈ 733 µM); with Aspergillus clavatus it was 125 mg/L (≈ 367 µM); in the assay with Aspergillus fumigatus, 62.5 mg/L (≈ 183 µM); in the assay with Klebsiella pneumoniae, 31.2 mg/L (≈ 91.7 µM). Besides, the MIC in the assay on Bacillus subtilis came to 31.2 mg/L (≈ 91.7 µM); in assay [2], 31.2 mg/L (≈ 91.7 µM); with Staphylococcus aureus it was 62.5 mg/L (≈ 183 µM); in the assay on Proteus vulgaris, 62.5 mg/L (≈ 183 µM). Also, the MIC result in the assay on Pseudomonas aeruginosa, in the assay on Shigella flexneri, in the assay with Neisseria gonorrhoeae, with Enterococcus faecalis and in the assay on Streptococcus pyogenes was “inactive” each time.
